Source: ChEMBL document CHEMBL3124843, “Synthesis, cytostatic, antimicrobial, and anti-HCV activity of 6-substituted 7-(het)aryl-7-deazapurine ribonucleosides” (J Med Chem, 2014)
The source made the active and inactive calls. How the calls were made is not given here.

Experiments:
[1] = system: Candida tropicalis; assay: Antifungal activity against Candida tropicalis after 48 hrs; format: functional, organism-based
[2] = system: K562; assay: Cytostatic activity against human K562 cells after 72 hrs by MTT assay; format: functional, cell-based; settings: K562, 72 h
Outline: (§1)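 IC50 is the concentration that cuts cell growth by 50%, read by quantitative metabolic MTT staining after a 3-day treatment. The resistant sublines were made by raising the concentration of the cytotoxic drug step by step. CEM-DNR-bulk (daunorubicin-selected) stably overexpresses mrp-1. K562-TAX (paclitaxel-selected) expresses only mdr-1. HCT116p53−/− carries null p53 alleles. BJ and MRC-5 are nonmalignant fibroblasts.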

[3] = system: A549; assay: Cytostatic activity against human A549 cells after 72 hrs by MTT assay; format: functional, cell-based; settings: A549, 72 h; outline: as §1
[4] = system: Pichia kudriavzevii; assay: Antifungal activity against Candida crusei after 48 hrs; format: functional, organism-based
[5] = system: Escherichia coli; assay: Antibacterial activity against Escherichia coli CCM 3954 after 24 hrs; format: functional, organism-based
[6] = system: HCT-116; assay: Cytostatic activity against human HCT116 cells after 72 hrs by MTT assay; format: functional, cell-based; settings: HCT-116, 72 h; outline: as §1
[7] = system: Enterococcus faecalis; assay: Antibacterial activity against Enterococcus faecalis CCM 4224 after 24 hrs; format: functional, organism-based
[8] = system: Hepatitis C virus; assay: Antiviral activity against Hepatitis C virus subtype 1b infected in human HuH7 cells; format: functional, organism-based, Hepacivirus hominis; settings: genotype 1b, Huh-7
[9] = system: HepG2; assay: Antiproliferative activity against human HepG2 cells after 72 hrs by XTT assay; format: functional, cell-based; settings: HepG2, 72 h
[10] = system: Escherichia coli; assay: Antibacterial activity against multi-resistant Escherichia coli C/16702 after 24 hrs; format: functional, organism-based
[11] = system: HCT-116; assay: Cytostatic activity against p53-deficient human HCT116 cells after 72 hrs by MTT assay; format: functional, cell-based; settings: HCT-116, 72 h; outline: as §1
[12] = system: Pseudomonas aeruginosa; assay: Antibacterial activity against multi-resistant Pseudomonas aeruginosa A/16575 after 24 hrs; format: functional, organism-based
[13] = Antiproliferative activity against human HeLaS3 cells after 72 hrs by XTT assay; format: functional, cell-based; settings: HeLa S3, 72 h
Outline: (§2)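 Antiproliferative test on HL-60 promyelocytic leukemia and HeLa S3 cervical carcinoma cells growing in liquid suspension.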

[14] = Cytotoxicity against human HuH7 cells infected with Hepatitis C virus subtype 1b; format: cell-based, Huh-7
[15] = system: CCRF-CEM; assay: Cytostatic activity against human CCRF-CEM cells after 72 hrs by MTT assay; format: functional, cell-based; outline: as §1
[16] = system: Hepatitis C virus; assay: Antiviral activity against Hepatitis C virus subtype 2a infected in human HuH7 cells; format: functional, organism-based, Hepacivirus hominis; settings: genotype 2a, Huh-7
[17] = Cytostatic activity against human CEM-DNR-bulk cells after 72 hrs by MTT assay; format: functional, cell-based; outline: as §1
[18] = system: HL-60; assay: Antiproliferative activity against human HL60 cells after 72 hrs by XTT assay; format: functional, cell-based; settings: HL-60, 72 h; outline: as §2
[19] = system: MRC5; assay: Cytostatic activity against human MRC5 cells after 72 hrs by MTT assay; format: ADME, cell-based; settings: MRC5, 72 h; outline: as §1
[20] = system: Staphylococcus aureus; assay: Antibacterial activity against Staphylococcus aureus CCM 3953 after 24 hrs; format: functional, organism-based
[21] = system: BJ; assay: Cytostatic activity against human BJ cells after 72 hrs by MTT assay; format: ADME, cell-based; outline: as §1
[22] = system: Candida parapsilosis; assay: Antifungal activity against Candida parapsilosis after 48 hrs; format: functional, organism-based
[23] = system: Candida albicans; assay: Antifungal activity against Candida albicans after 48 hrs; format: functional, organism-based
[24] = system: Pseudomonas aeruginosa; assay: Antibacterial activity against Pseudomonas aeruginosa CCM 3955 after 24 hrs; format: functional, organism-based
[25] = Cytotoxicity against human HuH7 cells infected with Hepatitis C virus subtype 2a; format: cell-based, Huh-7
[26] = system: K562; assay: Cytostatic activity against paclitaxel-resistant human K562 cells after 72 hrs by MTT assay; format: functional, cell-based; settings: K562, 72 h; outline: as §1
[27] = system: Staphylococcus aureus; assay: Antibacterial activity against methicillin-resistant Staphylococcus aureus MRSA 4591 after 24 hrs; format: functional, organism-based
[28] = system: Staphylococcus haemolyticus; assay: Antibacterial activity against methicillin-resistant Staphylococcus haemolyticus A/16568 after 24 hrs; format: functional, organism-based

Row | Compound | Activity [1] | IC50 [2] | IC50 [3] | Activity [4] | Activity [5] | IC50 [6] | Activity [7] | EC50 [8] | IC50 [9] | Activity [10] | IC50 [11] | Activity [12] | IC50 [13] | CC50 [14] | IC50 [15] | EC50 [16] | IC50 [17] | IC50 [18] | IC50 [19] | Activity [20] | also measured
1 | C#Cc1cn([C@@H]2O[C@H](CO)[C@@H](O)[C@H]2O)c2ncnc(NC)c12 | inactive | > 20 µM | > 20 µM | inactive | inactive | > 20 µM | inactive | 0.35 µM | > 15 µM | inactive | > 20 µM | inactive | > 20 µM | > 44 µM | > 20 µM | > 44 µM | 18.5 µM | 9.06 µM | > 100 µM | inactive | IC50 [21]: 86 µM; Activity [22]: inactive; Activity [23]: inactive; Activity [24]: inactive; CC50 [25]: > 44 µM; IC50 [26]: 1.38 µM; Activity [27]: inactive; Activity [28]: inactive
2 | Nc1nc(N)c2c(-c3cc4ccccc4o3)cn([C@@H]3O[C@H](CO)[C@@H](O)[C@H]3O)c2n1 | inactive | 18.6 µM | > 20 µM | inactive | inactive | > 20 µM | inactive | 5.58 µM | > 20 µM | inactive | 14 µM | inactive | > 20 µM | > 44 µM | > 20 µM | 11.5 µM | > 20 µM | > 15 µM | 78.5 µM | inactive | IC50 [21]: > 100 µM; Activity [22]: inactive; Activity [23]: inactive; Activity [24]: inactive; CC50 [25]: > 44 µM; IC50 [26]: > 20 µM; Activity [27]: inactive; Activity [28]: inactive
3 | Cc1nc(N)c2ccn([C@@H]3O[C@H](CO)[C@@H](O)[C@H]3O)c2n1 | inactive | > 20 µM | > 100 µM | inactive | inactive | > 20 µM | inactive | > 44 µM | > 20 µM | inactive | > 20 µM | inactive | > 20 µM | > 44 µM | > 20 µM | > 44 µM | > 20 µM | > 20 µM | > 100 µM | inactive | IC50 [21]: > 100 µM; Activity [22]: inactive; Activity [23]: inactive; Activity [24]: inactive; CC50 [25]: > 44 µM; IC50 [26]: > 20 µM; Activity [27]: inactive; Activity [28]: inactive
4 | COc1ncnc2c1ccn2[C@@H]1O[C@H](CO)[C@@H](O)[C@H]1O | inactive | > 20 µM | > 20 µM | inactive | inactive | > 20 µM | inactive | > 44 µM | > 20 µM | inactive | > 20 µM | inactive | > 20 µM | > 44 µM | > 20 µM | > 44 µM | > 20 µM | > 20 µM | > 100 µM | inactive | IC50 [21]: > 100 µM; Activity [22]: inactive; Activity [23]: inactive; Activity [24]: inactive; CC50 [25]: > 44 µM; IC50 [26]: > 20 µM; Activity [27]: inactive; Activity [28]: inactive
5 | Cc1nc(N)c2c(-c3ccccc3)cn([C@@H]3O[C@H](CO)[C@@H](O)[C@H]3O)c2n1 | inactive | > 20 µM | > 20 µM | inactive | inactive | > 100 µM | inactive | > 44 µM | > 20 µM | inactive | > 20 µM | inactive | > 20 µM | > 44 µM | > 20 µM | > 44 µM | > 20 µM | > 20 µM | > 100 µM | inactive | IC50 [21]: > 100 µM; Activity [22]: inactive; Activity [23]: inactive; Activity [24]: inactive; CC50 [25]: > 44 µM; IC50 [26]: > 20 µM; Activity [27]: inactive; Activity [28]: inactive
6 | O=c1[nH]cnc2c1c(-c1cc3ccccc3o1)cn2[C@@H]1O[C@H](CO)[C@@H](O)[C@H]1O | inactive | > 20 µM | > 20 µM | inactive | inactive | > 20 µM | inactive | 7.21 µM | > 20 µM | inactive | > 20 µM | inactive | > 20 µM | > 44 µM | > 20 µM | 17.4 µM | > 20 µM | > 20 µM | > 100 µM | inactive | IC50 [21]: 62.7 µM; Activity [22]: inactive; Activity [23]: inactive; Activity [24]: inactive; CC50 [25]: > 44 µM; IC50 [26]: > 20 µM; Activity [27]: inactive; Activity [28]: inactive
7 | CNc1ncnc2c1c(-c1ccsc1)cn2[C@@H]1O[C@H](CO)[C@@H](O)[C@H]1O | inactive | > 20 µM | > 20 µM | inactive | inactive | > 20 µM | inactive | > 44 µM | > 20 µM | inactive | > 20 µM | inactive | > 20 µM | > 44 µM | > 20 µM | > 44 µM | > 20 µM | > 20 µM | > 100 µM | inactive | IC50 [21]: > 100 µM; Activity [22]: inactive; Activity [23]: inactive; Activity [24]: inactive; CC50 [25]: > 44 µM; IC50 [26]: > 20 µM; Activity [27]: inactive; Activity [28]: inactive
8 | Cc1nc(N)c2c(-c3cccs3)cn([C@@H]3O[C@H](CO)[C@@H](O)[C@H]3O)c2n1 | inactive | > 20 µM | > 20 µM | inactive | inactive | > 20 µM | inactive | > 44 µM | > 20 µM | inactive | > 20 µM | inactive | > 20 µM | > 44 µM | > 20 µM | > 44 µM | > 20 µM | > 20 µM | > 100 µM | inactive | IC50 [21]: > 100 µM; Activity [22]: inactive; Activity [23]: inactive; Activity [24]: inactive; CC50 [25]: > 44 µM; IC50 [26]: > 20 µM; Activity [27]: inactive; Activity [28]: inactive
